From PubChem
Hits are enriched below; roughly 3.7% of the tested compounds scored in any of these assays.
KCNQ1 act = potentiators or activators of KCNQ1 channel, primary screen, cell-based, thallium flux, high-throughput | B-score at 10 µM | Potassium voltage-gated channel subfamily KQT member 1 (Homo sapiens), P51787 | CHO-K1 KCNQ1, thallium flux FluxOR fluorescence; active compounds read high | hit rate 0.35% among 310,000 | AID 2648, 2010;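 active means fluorescence ratio B-score, a plate-corrected score, at least three library SD, with initial intensity B-score within 5 SD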
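Assay system: CHO-K1 cells stably expressing KCNQ1; Medium: assay buffer with matched DMSO; Also added: K+/Tl+ depolarizing stimulus; Dosing: single dose; Timing: dye 90 min, compound 20 min, room temperature; Measured by: kinetic FluxOR thallium fluorescence, 10-s 1-Hz baseline, 110-s post-stimulus read; Read-out: peak-minus-minimum fluorescence over initial fluorescence, negative-control normalized, B-scored.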
KCNQ1 block = inhibitors of human KCNQ1 channel, primary screen, cell-based, thallium flux, high-throughput. B-score at 10 µM. Potassium voltage-gated channel subfamily KQT member 1 (Homo sapiens), P51787. hit rate 1.3% among 310,000. CHO-K1 KCNQ1, FluxOR thallium flux fluorescence; active compounds read high;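 active means compounds whose thallium flux B-score, printed positive for inhibition, exceeds three library SD while starting fluorescence stays within three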;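 further: channel opened by potassium depolarization with thallium stimulus after 20 min compound exposure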
Kir21 inh = inhibitors of mouse Kir2.1 inward-rectifier potassium channel. Inward rectifier potassium channel 2 (Mus musculus), P35561. HEK293-Kir2.1, FluxOR thallium flux fluorescence; active compounds read low. B-score at 10 µM. hit rate 0.85% among 310,000;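 active means fluorescence ratio B-score at or below minus 3 SD of library scores, with starting-brightness B-score within 2 SD, cut at about -4.2 in these data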;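 further: channel flux triggered by added potassium and thallium sulfate stimulus; B-score of peak minus minimum fluorescence over baseline after thallium stimulus; more negative B-score means stronger Kir2.1 block with less thallium influx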
KCNK9 inh = KCNK9 potassium channel inhibitors, primary screen, HEK293 cells, thallium flux. B-score at 10 µM. Potassium channel subfamily K member 9 (Homo sapiens), Q9NPC2. FluxOR thallium flux fluorescence; active compounds read low. hit rate 1.2% among 310,000;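 active means ratio B-score over 3 SD below the library mean, with starting fluorescence within 5 SD of its mean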;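 further: negative B-score means less thallium flux so channel inhibition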
KCNK3 inh = human KCNK3 channel inhibitors, primary screen, CHO cells, FluxOR thallium flux, B-score; hit rate 0.84% among 340,000; FluxOR fluorescence; active compounds read low; B-score at 10 µM;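 active means B-score under library mean minus 4 SD, starting fluorescence ratio at most library mean plus 5 SD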;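 further: more negative B-score means stronger inhibition of thallium flux through KCNK3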
Target sequence (O14649 whole entry, looked up): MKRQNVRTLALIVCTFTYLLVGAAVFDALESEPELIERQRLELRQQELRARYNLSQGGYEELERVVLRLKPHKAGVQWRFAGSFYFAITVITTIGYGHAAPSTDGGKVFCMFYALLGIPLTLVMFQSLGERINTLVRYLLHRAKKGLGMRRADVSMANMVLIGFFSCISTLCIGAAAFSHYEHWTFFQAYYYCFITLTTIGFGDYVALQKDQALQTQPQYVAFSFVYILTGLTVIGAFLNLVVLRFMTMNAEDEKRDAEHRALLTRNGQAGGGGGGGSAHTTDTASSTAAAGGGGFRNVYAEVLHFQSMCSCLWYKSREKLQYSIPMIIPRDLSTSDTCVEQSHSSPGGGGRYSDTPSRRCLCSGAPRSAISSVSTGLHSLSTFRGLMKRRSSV
hERG rescue = hERG rescue from dofetilide block, primary screen, cell-based, CHO-hERG, FluxOR thallium flux, dofetilide IC70. Voltage-gated inwardly rectifying potassium channel KCNH2 (Homo sapiens), Q12809. dofetilide IC70 present. activation (rescue from dofetilide block), less the hit threshold, % at 10 µM. hit rate 0.51% among 310,000. AID 1511, 2009;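 active means activation above the mean of controls blocked by dofetilide plus 5 SD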;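 further: thallium influx through hERG after potassium depolarization seen as dye fluorescence rise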
Of the large screens only hits and unclear results are named; the others gave an inactive call.

CCCc1c(C)nc2c(OC)cccc2c1SCC(=O)O	hERG rescue 4.7
O=C(CNCc1ccc(Cl)cc1)Nc1ccc(C(=O)N2CCCCCC2)cc1	none
CN1/C(=C\C=[N+](C)c2ccccc2)C(C)(C)c2ccccc21	KCNQ1 block 8
Cc1ccc(C)c(-n2c(-c3ccc(Br)cc3)csc2=NC(=O)c2ccccc2F)c1	KCNK9 inh -7.74
Nc1cc2c(cc1[N+](=O)[O-])OCCOCCOCCO2	hERG rescue 6.4
N=c1n(CCO)c2ccccc2n1CCOc1ccc(Cl)cc1Cl	Kir21 inh -4.4
Cc1ccc(C(=O)N2CCCC(C(=O)c3ccc(Cl)cc3C)C2)cn1 (centres undefined)	none
O=C1N=C(N2CCC(Cc3ccccc3)CC2)S/C1=C/c1cn[nH]c1-c1ccccc1	KCNQ1 block 9
Cc1ccc2c(CC(=O)N3CCN(S(=O)(=O)c4ccccc4)CC3)coc2c1	none (no result: KCNQ1 act, KCNQ1 block, Kir21 inh, KCNK9 inh, hERG rescue)
CCOc1ccc(/C=C/C2=Cc3c(sc(NC(=O)CSc4n[nH]c(N)n4)c3C#N)C(C)(C)C2)cc1	KCNK3 inh -8.8
CC1CCCC(NC(=O)CNC(=S)N(Cc2ccccc2)Cc2cccs2)C1C (centres undefined)	KCNQ1 block 9
CC1=C(C(=O)N2CCCC(N3CCN(c4cccc(Cl)c4)CC3)C2)OCCO1 (centres undefined)	none
OC(c1ccccc1)C(O)C(c1ccccc1)N1CCCCC1 (centres undefined)	none (no result: KCNQ1 act, KCNQ1 block, Kir21 inh, KCNK9 inh, hERG rescue)
CC(NC(=O)Nc1ccc(F)cc1)c1ccc2c(c1)OCO2 (centres undefined)	none
O=C(NC(Cc1c[nH]c2ccccc12)C(=O)N/N=C/c1cccc2ccccc12)c1cccs1 (centres undefined)	KCNQ1 block 6
CN1CCN(C(=O)OCCOCCOC(=O)N2CCN(C)CC2)CC1	none (no result: KCNQ1 act, KCNQ1 block, Kir21 inh, KCNK9 inh, hERG rescue)
CC1CC(C)CN(CCCNC(=O)c2nn(C)c3c2CS(=O)(=O)c2ccccc2-3)C1 (centres undefined)	none
COc1ccc(OC)c(S(=O)(=O)N2CCC(NC(=O)c3ccccc3)CC2)c1	KCNK9 inh -7.26
COc1ccc(-c2nn(-c3ccccc3)cc2/C=C/C(=O)N2CCN(c3ccccn3)CC2)cc1	KCNQ1 block 6
O=C(Nc1cccc([N+](=O)[O-])c1)Nc1cccc([N+](=O)[O-])c1	KCNQ1 block 8
CC(CCc1ccccc1)NC(=O)CN(C)Cc1ccc(F)cc1 (centres undefined)	Kir21 inh -4.5
CN1CCC(=C(c2ccccc2)c2ccc(Br)cc2)CC1	Kir21 inh -8.6
COC(=O)c1ccc(NC(=S)NC2CCCCC2)cc1	none
C=CCNc1nc(N2CCCCC2)c(C#N)c2c1CN(Cc1ccccc1)CC2	KCNK3 inh -11.3
CCCC1(CC)C(=O)NC(=O)N=C1N (centres undefined)	none (no result: KCNQ1 act, KCNQ1 block, Kir21 inh, KCNK9 inh, hERG rescue)
CCOc1ccc(Cl)cc1CNCCCSc1nc(C)cc(C)n1	Kir21 inh -6.59
CN1CCN(C(=O)c2ccc(CNS(=O)(=O)c3cccc(Cl)c3)cc2)CC1	none
Cc1c(Cl)cccc1NC(=S)NCCc1ccc(C(F)(F)F)cc1	KCNQ1 block 7
Cc1ccc(O)c(C2=NNC(c3ccc(Cl)cc3)C2)c1 (centres undefined)	none
COC(=O)c1sc(NC(=O)COc2cccnc2[N+](=O)[O-])c(C(=O)OC)c1C	none (no result: KCNQ1 act, KCNQ1 block, Kir21 inh, KCNK9 inh, hERG rescue)
COc1ccnc2c1c(=O)n(Cc1ccc(Cl)cc1Cl)c(=O)n2C	none
CCN(CC(=O)Nc1ccc(OC)cc1)CC(=O)Nc1ccc(Cl)cc1F	hERG rescue 7.3
CC(C)(c1ccccc1)c1ccc(OCC(O)CN2CCCC2)cc1 (centres undefined)	Kir21 inh -5.3
CCCCn1nnc(NC(=O)c2ccc(-c3ccccc3[N+](=O)[O-])o2)n1	none
CCCCNC(=S)Nc1ccccc1Cc1ccccc1	Kir21 inh -4.7
Cc1cccc(N2CCN(C(=O)NCc3ccc(F)cc3)CC2)c1C	none
COc1ccccc1N1CCN(C(=O)CSc2nc3ccccc3[nH]2)CC1	none
CCN(Cc1ccccc1)C(=O)CSc1nc(C)cc(C)c1C#N	Kir21 inh -4.74
Oc1ccccc1C1Nc2cccc3cccc(c23)N1	none
COc1ccc([C@@H]2C[C@H](c3ccccc3)Oc3cc(OC)c(OC)c(OC)c32)cc1	KCNK9 inh -6.82
CC(=O)C1=NN(c2ccccc2)C(c2cccs2)N1c1ccccc1 (centres undefined)	KCNQ1 block 8, KCNK9 inh -7.58 (no result: KCNK3 inh)
CCOc1cc(/C=C(\C#N)C(=O)Nc2ccc(S(N)(=O)=O)cc2)ccc1OCCN1CCOCC1	none
Nc1ccc(C23CC4CC(CC(CO)(C4)C2)C3)cc1	none
COc1cc(NC(=O)CSc2ncnc3sc4c(c23)CCC(C)C4)c(C(=O)O)cc1OC (centres undefined)	KCNQ1 act 39, hERG rescue 50.7
CC(=O)C[C@H]1c2ccccc2S(=O)(=O)N1C1CCCC1	Kir21 inh -4.8
CC(C)C(C(=O)NC1CCCC1)N(CC1CCCO1)C(=O)CNS(=O)(=O)c1ccc(F)cc1 (centres undefined)	none
CC(=O)OCCC(NS(=O)(=O)OCC(Cl)(Cl)Cl)c1ccccc1 (centres undefined)	none
COc1cc(C2c3[nH]c4ccccc4c3CC3COC(=O)N32)cc(OC)c1O (centres undefined)	none (no result: KCNQ1 act, KCNQ1 block, Kir21 inh, KCNK9 inh, hERG rescue)
CC(=O)c1cccc(OCC(O)CNCCc2ccc(Cl)cc2)c1 (centres undefined)	none
COC(=O)c1cc(NC(=O)CN(c2ccc3c(c2)OCO3)S(C)(=O)=O)ccc1Cl	KCNK9 inh -7.42
c1ccc2c(c1)oc1c(N3CCN(Cc4ccc5c(c4)OCO5)CC3)ncnc12	KCNK3 inh -9.5
N#C/C(=C/c1ccc(Sc2nc3ccccc3[nH]2)o1)c1cccc(Br)c1	KCNK3 inh -10
CCN(Cc1ccccc1)C(=O)c1nn(-c2ccc(OC)cc2)c(=O)c2c1c1ccccc1n2C	none
O=C(CSc1ccc(-c2ccc(Br)cc2)nn1)NC1CCCC1	none
CCN1C(=O)[C@H]2[C@@H](c3ccc(C)cc3)N3C(=O)N(c4ccc(C)cc4)C(=O)[C@@]3(CC)[C@H]2C1=O	none
CN1C(=O)/C(=C\c2ccccc2OCc2ccccc2)SC1=S	none
